# According to ChEMBL document CHEMBL4028894, “Identification of a New Pyrazolo[1,5-a]quinazoline Ligand Highly Affine to γ-Aminobutyric Type A (GABAA) Receptor Subtype with Anxiolytic-Like and Antihyperalgesic Activity” (J Med Chem, 2017):
# pKi: −log10 of the molar value.
# Experiments:
# [1] = organism: Bos taurus; experiment: Displacement of [3H]Ro15-1788 from GABAA receptor in bovine cerebral cortex membranes at 10 uM after 90 mins by liquid scintillation counting method relative to control; format: cell membranes; conditions: Membrane
# Summary of the method: (§1)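 Bovine cerebral cortex membranes in 50 mM tris-citrate pH 7.4, with displacement of specific [3H]flumazenil binding. Single-point screen at 10 μM gives % inhibition. Where inhibition exceeds 80%, at least six concentrations tested and Ki derived by iterative curve fitting and the Cheng-Prusoff equation. Five experiments, each in triplicate; mean ± SEM.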
# [2] = Displacement of [3H]Ro15-1788 from GABAA receptor in bovine cerebral cortex membranes after 90 mins by liquid scintillation counting method; format: cell membranes, Bos taurus, Membrane; summary of the method: as §1
# [3] = test system: Mus musculus; experiment: Antihyperalgesic activity in streptozotocin-induced Swiss albino mouse hyperalgesia model assessed as licking latency time at 30 mg/kg, po after 60 mins by hot plate test (reference value: 9.6 +/- 0.9 secs); format: functional
# [4] = test system: Mus musculus; experiment: Effect on licking latency time in Swiss albino mouse at 30 mg/kg, po after 60 mins by hot plate test (reference value: 17.9 +/- 1.1 secs); format: ADME, organism-based; conditions: in vivo, 1 h
# [5] = test system: Mus musculus; experiment: Anxiolytic-like activity in Swiss albino mouse assessed as persistent time in light box at 30 mg/kg, po administered 30 mins prior to testing by light dark box test (131.9 +/- 6.5 secs); format: functional
# [6] = test system: Mus musculus; experiment: Anxiolytic-like activity in Swiss albino mouse assessed as persistent time in light box at 1 mg/kg, po administered 30 mins prior to testing by light dark box test (131.9 +/- 6.5 secs); format: functional
# [7] = test system: NSC; experiment: Cytotoxicity against human H9-derived neural stem cells assessed as effect on cell viability at 1 to 1000 nM after 72 hrs by MTS assay; format: cell-based; conditions: 1 µM
# Summary of the method: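 Neural stem cells derived from H9 were grown on polyornithine/laminin and differentiated for 7 days in serum-free Neurobasal with 2% B-27, 2 mM L-glutamine and 5 μM retinoic acid. Cells then exposed 72 h to 1 nM-1 μM compound. MTS absorbance read at 490, background subtracted, expressed as % of untreated cells. Three independent experiments, each in triplicate.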
# [8] = test system: Mus musculus; experiment: Effect on spontaneous motility in Swiss albino mouse at 30 mg/kg, po measured over 5 mins by […] test; format: ADME, organism-based; conditions: in vivo
# Summary of the method: (§2)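 Male Swiss albino mice, 8 per group, hole-board: a 40 cm square with 16 holes. Compound given 30 min before the test. Each mouse explores freely for 5 min. Photobeam counts across quadrants give locomotor activity; photocells in the holes give the number of hole inspections.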
# [9] = test system: Mus musculus; experiment: Anticonvulsant activity in Swiss albino mouse assessed as protection against subcutaneous pentylenetetrazole-induced seizures at 30 mg/kg, po administered 30 mins followed by pentylenetetrazole challenge measured over 30 mins relative to control; format: functional
# Summary of the method: (§3)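 Male Swiss albino mice, 6 per group. Compound given p.o. in 1% carboxymethylcellulose. Pentylenetetrazole 90 mg/kg in saline given s.c. 30 min later. Occurrence of clonic generalized convulsions noted over 30 min. Result expressed as % protection, with the vehicle group taken as 0%.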
# [10] = test system: Mus musculus; experiment: Anticonvulsant activity in Swiss albino mouse assessed as protection against subcutaneous pentylenetetrazole-induced seizures at 100 mg/kg, po administered 30 mins followed by pentylenetetrazole challenge measured over 30 mins relative to control; format: functional; summary of the method: as §3
# [11] = test system: Mus musculus; experiment: (§4) Reversal of scopolamine-induced amnesic effect in Swiss albino mouse assessed as retention session latency time at 30 mg/kg, po administered 30 mins followed by establishment of training session and immediate addition of scopolamine post session by passive-avoidance test (reference value: 46.3 +/- 7.5 secs); format: functional
# Summary of the method: (§5)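 Male Swiss albino mice, 8 per group, step-through passive avoidance. Compound given p.o. in 1% carboxymethylcellulose 30 min before training. Scopolamine 1.5 mg/kg in saline given i.p. immediately after training. Punishment on entering the dark compartment is a fall into 10 °C water. Latencies measured at training and at retention 24 h later (max 120 s).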
# [12] = test system: Mus musculus; experiment: Amnesic effect in Swiss albino mouse assessed as retention session latency time at 30 mg/kg, po administered 30 mins prior to testing by passive-avoidance test (reference value: 98.4 +/- 8.8 secs); format: ADME, organism-based; conditions: in vivo
# [13] = test system: Rattus norvegicus; experiment: Antihyperalgesic activity in Sprague-Dawley rat peripheral mononeuropathy model assessed as ipsilateral paw pressure at 30 mg/kg, po after 45 mins by analgesimeter (36.9 +/- 3.8 g); format: functional
# [14] = test system: Mus musculus; experiment: as §4, with “as training” for “as retention”, “at 10” for “at 30”, “value: 15.9” for “value: 46.3”, “+/- 3” for “+/- 7.5”; format: functional; summary of the method: as §5
# [15] = test system: Mus musculus; experiment: Anxiolytic-like activity in Swiss albino mouse assessed as persistent time in light box at 10 mg/kg, po administered 30 mins prior to testing by light dark box test (131.9 +/- 6.5 secs); format: functional
# [16] = test system: Mus musculus; experiment: Amnesic effect in Swiss albino mouse assessed as training session latency time at 30 mg/kg, po administered 30 mins prior to testing by passive-avoidance test (reference value: 14.1 +/- 3.4 secs); format: ADME, organism-based; conditions: in vivo
# [17] = test system: Mus musculus; experiment: Antihyperalgesic activity in streptozotocin-induced Swiss albino mouse hyperalgesia model assessed as licking latency time at 30 mg/kg, po after 30 mins by hot plate test (reference value: 10.2 +/- 0.8 secs); format: functional
# [18] = test system: Mus musculus; experiment: Effect on licking latency time in Swiss albino mouse at 30 mg/kg, po after 15 mins by hot plate test (reference value: 18.3 +/- 1.1 secs); format: ADME, organism-based; conditions: in vivo, 0.25 h
# [19] = test system: Mus musculus; experiment: Effect on explorative activity in Swiss albino mouse at 30 mg/kg, po measured over 5 mins by […] test; format: ADME, organism-based; conditions: in vivo; summary of the method: as §2
# [20] = test system: Mus musculus; experiment: Antihyperalgesic activity in streptozotocin-induced Swiss albino mouse hyperalgesia model assessed as licking latency time at 30 mg/kg, po after 15 mins by hot plate test (reference value: 9.4 +/- 1.1 secs); format: functional
# [21] = test system: Mus musculus; experiment: Anxiolytic-like activity in Swiss albino mouse assessed as persistent time in light box at 30 mg/kg, po administered 30 mins prior to testing in presence of GABAA receptor antagonist flumazenil by light dark box test (131.9 +/- 6.5 secs); format: functional
# [22] = test system: Mus musculus; experiment: Effect on licking latency time in Swiss albino mouse at 30 mg/kg, po after 30 mins by hot plate test (reference value: 18.8 +/- 1.2 secs); format: ADME, organism-based; conditions: in vivo, 0.5 h
# [23] = test system: Rattus norvegicus; experiment: Antihyperalgesic activity in Sprague-Dawley rat peripheral mononeuropathy model assessed as ipsilateral paw pressure at 10 mg/kg, po after 30 mins by analgesimeter (41.7 +/- 3.6 g); format: functional
# [24] = test system: Mus musculus; experiment: as §4, with “at 10” for “at 30”; format: functional; summary of the method: as §5
# [25] = test system: Mus musculus; experiment: as §4, with “training” for “retention”, “15.9” for “46.3”, “3” for “7.5”; format: functional; summary of the method: as §5
# [26] = test system: Rattus norvegicus; experiment: Antihyperalgesic activity in Sprague-Dawley rat peripheral mononeuropathy model assessed as ipsilateral paw pressure at 10 mg/kg, po after 45 mins by analgesimeter (36.9 +/- 3.8 g); format: functional
# [27] = test system: Mus musculus; experiment: Effect on licking latency time in Swiss albino mouse at 30 mg/kg, po after 45 mins by hot plate test (reference value: 18 +/- 0.9 secs); format: ADME, organism-based; conditions: in vivo, 0.75 h
# [28] = test system: Mus musculus; experiment: Effect on motor coordination in Swiss albino mouse at 30 mg/kg, po measured over 30 secs at 15 to 60 mins post drug administration by rota rod test; format: ADME, organism-based; conditions: in vivo
# Summary of the method: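 Male Swiss albino mice, 8 per group. Oral dose in 1% carboxymethylcellulose. Rota rod turning at 16 r.p.m. Falls from the rod counted over 30 s, measured before dosing and every 15 min up to 60 min after.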
# [29] = test system: Rattus norvegicus; experiment: Antihyperalgesic activity in Sprague-Dawley rat peripheral mononeuropathy model assessed as ipsilateral paw pressure at 30 mg/kg, po after 30 mins by analgesimeter (41.7 +/- 3.6 g); format: functional
# [30] = test system: Rattus norvegicus; experiment: Antihyperalgesic activity in Sprague-Dawley rat peripheral mononeuropathy model assessed as ipsilateral paw pressure at 10 mg/kg, po after 15 mins by analgesimeter (33.7 +/- 3.2 g); format: functional
# [31] = test system: Rattus norvegicus; experiment: Effect on pain threshold in contralateral paw in Sprague-Dawley rat peripheral mononeuropathy model at 30 mg/kg, po; format: ADME, organism-based; conditions: in vivo
# [32] = test system: Rattus norvegicus; experiment: Antihyperalgesic activity in Sprague-Dawley rat peripheral mononeuropathy model assessed as ipsilateral paw pressure at 30 mg/kg, po after 15 mins by analgesimeter (33.7 +/- 3.2 g); format: functional
# [33] = test system: Mus musculus; experiment: Anticonvulsant activity in Swiss albino mouse assessed as protection against subcutaneous pentylenetetrazole-induced seizures at 10 mg/kg, po administered 30 mins followed by pentylenetetrazole challenge measured over 30 mins relative to control; format: functional
# Summary of the method: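 Male Swiss albino mice (23-30 g), 6 per group. Test drug suspended in 1% carboxymethylcellulose, given orally 30 min before PTZ 90 mg/kg s.c. (saline). Clonic generalized convulsions recorded over 30 min. Result expressed as % protection versus vehicle-treated animals (0% protection).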
# [34] = test system: Mus musculus; experiment: Antihyperalgesic activity in streptozotocin-induced Swiss albino mouse hyperalgesia model assessed as licking latency time at 30 mg/kg, po after 45 mins by hot plate test (reference value: 10.9 +/- 0.8 secs); format: functional
# [35] = test system: Mus musculus; experiment: Anxiolytic-like activity in Swiss albino mouse assessed as persistent time in light box at 100 mg/kg, ip administered 40 mins prior to testing by light dark box test (131.9 +/- 6.5 secs); format: functional
smiles,measurement,setting,value
COc1ccccc1COC(=O)c1cnn2c1ncc1ccccc12,inhibition,[1],> 80%
same,pKi,[2],8.50
N#Cc1cnn2c1ncc1ccccc12,inhibition,[1],27%
COc1ccc2cnc3c(C(=O)OCc4ccco4)cnn3c2c1,inhibition,[1],> 80%
same,pKi,[2],7.82
CCOC(=O)c1cnn2c1[nH]c(=O)c1ccc(OC)cc12,inhibition,[1],2%
CCOC(=O)c1cnn2c1NCc1ccc(OC)cc1-2,inhibition,[1],> 80%
same,pKi,[2],6.42
O=C(OCc1cccs1)c1cnn2c1ncc1ccccc12,inhibition,[1],> 80%
same,pKi,[2],7.88
COc1ccc2cnc3c(C(=O)OCc4ccccc4OC)cnn3c2c1,Time,[3],11.2 s
same,Time,[4],17.5 s
same,Time,[5],165.7 s
same,Time,[6],133.1 s
same,Activity,[7],Non-Toxic
same,Activity,[8],Non-Toxic
same,Activity,[9],10%
same,Activity,[10],10%
same,Time,[11],60.4 s
same,Time,[12],105.6 s
same,Activity,[13],35.9 g
same,Time,[14],17.5 s
same,Time,[15],169.6 s
same,Time,[16],16.5 s
same,inhibition,[1],> 80%
same,Time,[17],15.5 s
same,Time,[18],17.3 s
same,Activity,[19],Non-Toxic
same,Time,[20],16.6 s
same,Time,[21],136.4 s
same,Time,[22],17.2 s
same,Activity,[23],41.7 g
same,Time,[24],53.1 s
same,Time,[25],17.52 s
same,Activity,[26],36.9 g
same,Time,[27],18.4 s
same,Activity,[28],Non-Toxic
same,Activity,[29],41.7 g
same,Activity,[30],39.8 g
same,Activity,[31],Non-Toxic
same,pKi,[2],9.57
same,Activity,[32],52.4 g
same,Activity,[33],0%
same,Time,[34],13.1 s
O=C(OCc1ccccc1)c1cnn2c1ncc1ccccc12,inhibition,[1],> 80%
same,pKi,[2],7.59
COc1ccc2cnc3c(C(=O)OCc4ccccc4)cnn3c2c1,inhibition,[1],> 80%
same,pKi,[2],7.72
COc1ccc2cnc3c(C(=O)OC(C)C)cnn3c2c1,inhibition,[1],> 80%
same,pKi,[2],7.01
COCCOc1ccc2cnc3c(C#N)cnn3c2c1,inhibition,[1],53%
CN1C(=O)CN=C(c2ccccc2)c2cc(Cl)ccc21 [DIAZEPAM],Time,[15],165.6 s
same,pKi,[2],7.91
same,Activity,[33],100%
CCOC(=O)c1cnn2c1ncc1ccccc12,inhibition,[1],> 80%
same,pKi,[2],6.08 to 6.28
COc1ccc2c(c1)-n1ncc(C(=O)OCc3ccccc3)c1NC2,inhibition,[1],> 80%
same,pKi,[2],7.47
CCOC(=O)c1ncn2c1CN(C)C(=O)c1cc(F)ccc1-2 [FLUMAZENIL],Time,[35],127.5 s
COc1ccc2cnc3c(C#N)cnn3c2c1,inhibition,[1],> 80%
same,pKi,[2],6.42
COc1ccc2c(c1)-n1ncc(C(=O)OCc3ccccc3OC)c1NC2,inhibition,[1],> 80%
same,pKi,[2],7.80
COc1ccc2cnc3c(C(=O)OCc4cccs4)cnn3c2c1,inhibition,[1],> 80%
same,pKi,[2],7.78
CCOC(=O)c1cnn2c1ncc1ccc(OC)cc12,inhibition,[1],> 80%
same,pKi,[2],6.99
